Values joined by “and” are separate entries in the source; they are usually repeats but may differ in a detail not shown here. Equal values may be shown once. Values belong to the molecule of their own block, whether it stands above or below them. Active and inactive are the calls of the source. No cut-off for these calls is given here.
Experiments:
Plenodomus lingam [1] = assay: Inhibition of Leptosphaeria maculans BoLm assessed as conversion of brassinin to indole-3-carboxaldehyde at 0.60 mM
Procedure, shortened: (§1)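 Initial-velocity assays with purified BOLm: product added at fixed 0.30 or 0.60 mM, brassinin varied 0.05–0.30 mM at saturating PMS (1 mM); also PMS varied […] with brassinin fixed at 0.05, 0.10 or 0.15 mM; standard DEA pH 8.2 assay, HPLC quantitation.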

Plenodomus lingam [2] = assay: Antifungal activity against Leptosphaeria maculans isolate BJ 125 assessed as growth inhibition at 0.50 mM relative to control; assay type: functional; design: scale not given: the % may be the effect or the level left
Procedure, shortened: (§2)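 Mycelial growth inhibition of L. maculans isolate BJ 125 tested at 0.50, 0.25 and 0.12 mM; growth compared with control cultures grown without compound under otherwise identical conditions.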

Plenodomus lingam [3] = assay: Antifungal activity against Leptosphaeria maculans isolate BJ 125 assessed as growth inhibition; assay type: functional; design: scale not given: the % may be the effect or the level left; procedure, shortened: as §2
Plenodomus lingam [4] = assay: Activity of Leptosphaeria maculans BoLm in presence of DEPC reagent relative to control
Procedure, shortened: (§3)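 Purified BOLm was incubated in a reaction buffer with each modifier: BUT 10 mM, EAM 2.5 mM, NAI 2.5 mM or DEPC 2.5 mM in 100 mM phosphate pH 7.5; IAA 2.5 mM in 100 mM MES pH 6.0; PMSF 2.5 mM in 100 mM phosphate pH 8.1. Residual activity was then read in the standard brassinin/PMS HPLC assay. Result is specific activity as a percentage of untreated enzyme.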

Plenodomus lingam [5] = assay: Activity of Leptosphaeria maculans BoLm in presence of WRK reagent relative to control
Procedure, shortened: (§4)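 Purified BOLm was treated with the carboxyl-specific reagent (WRK or EDC, 5–50 mM) in 100 mM MES pH 6.0 at 20 °C. Aliquots taken at time intervals were assayed for residual activity in the standard brassinin/PMS HPLC assay. Activity is given as a percentage of untreated enzyme. For WRK, kobs came from ln residual activity versus time, and K_I and k2 from 1/kobs versus 1/[WRK].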

Plenodomus lingam [6] = assay: Activity of Leptosphaeria maculans BoLm in presence of NAI reagent relative to control; procedure, shortened: as §3
Plenodomus lingam [7] = assay: Selectivity ratio of compound to dideuterated brassinin for Leptosphaeria maculans BoLm activity
Procedure, shortened: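 Kinetic isotope effect = (kcat/Km)H / (kcat/Km)D. Purified BOLm at pH 8.2 with saturating PMS (1.0 mM), 20 °C, 20 min. Substrate was varied over 0.05–1.0 mM (brassinin series) or 0.05–2.8 mM (carbamate series), comparing natural-abundance and deuterated substrates. Product was quantified by HPLC. Four independent experiments.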

Plenodomus lingam [8] = assay: Activity of Leptosphaeria maculans BoLm in presence of IAA reagent relative to control; procedure, shortened: as §3
Plenodomus lingam [9] = assay: Activity of Leptosphaeria maculans BoLm
Procedure, shortened: (§5)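 BOLm purified from 3-phenylindole-induced L. maculans BJ-125 liquid cultures. Assay buffer: 20 mM DEA pH 8.2, 1.0 mM DTT, 0.1% Triton X-100, with 1.0 mM PMS as electron acceptor, which is saturating. Substrate was varied over 0.05–1.0 mM for brassinin or 0.05–2.8 mM for the carbamate. Reactions ran 20 min at 20 °C and were stopped and extracted with EtOAc. Indole-3-carboxaldehyde was quantified by HPLC-DAD against calibration curves. kcat and Km were taken from saturation curves. Four independent experiments.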

Plenodomus lingam [10] = assay: Activity of Leptosphaeria maculans BoLm in presence of PMSF reagent relative to control; procedure, shortened: as §3
Plenodomus lingam [11] = assay: Activity of Leptosphaeria maculans BoLm in presence of BUT reagent relative to control; procedure, shortened: as §3
Plenodomus lingam [12] = assay: Activity of Leptosphaeria maculans BoLm at 0.05 to 1.0 mM; procedure, shortened: as §5
Plenodomus lingam [13] = assay: Ratio of kcat to Km for Leptosphaeria maculans BoLm; procedure, shortened: as §5
Plenodomus lingam [14] = assay: Activity of Leptosphaeria maculans BoLm in presence of H218O relative to Brassinin; details: tested as the 2H-labelled form
Plenodomus lingam [15] = assay: Activity of Leptosphaeria maculans BoLm in presence of EAM reagent relative to control; procedure, shortened: as §3
Plenodomus lingam [16] = assay: Activity of Leptosphaeria maculans BoLm relative to Brassinin; details: tested as the 2H-labelled form
Plenodomus lingam [17] = assay: Activity of Leptosphaeria maculans BoLm in presence of EDC reagent relative to control; procedure, shortened: as §4
Plenodomus lingam [18] = assay: Inhibition of Leptosphaeria maculans BoLm assessed as conversion of brassinin to indole-3-carboxaldehyde at 0.30 mM; procedure, shortened: as §1
Plenodomus lingam [19] = assay: Ratio of kcat to Km for Leptosphaeria maculans BoLm to ratio of kcat to Km for Leptosphaeria maculans BoLm with the deuterated substrate; details: tested as the 2H-labelled form
Plenodomus lingam [20] = assay: Activity of Leptosphaeria maculans BoLm at 0.05 to 2.8 mM
Procedure, shortened: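 Purified BOLm from 3-phenylindole-induced L. maculans BJ-125 cultures; substrate varied 0.05–2.8 mM with saturating PMS (1.0 mM) in 20 mM DEA pH 8.2, 1 mM DTT, 0.1% Triton X-100; 20 °C, 20 min; EtOAc extraction, HPLC-DAD quantitation of indole-3-carboxaldehyde against calibration curves; kcat, Km from saturation curves; four independent experiments.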

inhibition (Plenodomus lingam [1]): inactive
SMILES: CSC(N)=S
Activity (Plenodomus lingam [2]): 18%
Activity (Plenodomus lingam [3]): 18%

SMILES: CSC(=S)NCc1c[nH]c2ccccc12
Activity (Plenodomus lingam [4]): 103%
Activity (Plenodomus lingam [5]): 17%
Activity (Plenodomus lingam [6]): 111%
Ratio (Plenodomus lingam [7]): 4
Activity (Plenodomus lingam [8]): 106%
Km (Plenodomus lingam [9]): 96 µM
Km (Plenodomus lingam [9]; tested as the 2H-labelled form): 151 µM and 94 µM and 96 µM
kcat (Plenodomus lingam [9]; tested as the 2H-labelled form): 0.84 s⁻¹ and 0.47 s⁻¹
Activity (Plenodomus lingam [10]): 108%
Activity (Plenodomus lingam [11]): 95%
kcat (Plenodomus lingam [12]): 0.95 s⁻¹
kcat (Plenodomus lingam [12]; tested as the 2H-labelled form): 0.28 s⁻¹
kcat/Km (Plenodomus lingam [13]): 9900 M⁻¹ s⁻¹
Activity (Plenodomus lingam [14]): 23%
Activity (Plenodomus lingam [15]): 97%
Activity (Plenodomus lingam [16]): 26%
Activity (Plenodomus lingam [17]): 38%

inhibition (Plenodomus lingam [18]): inactive
SMILES: O=Cc1c[nH]c2ccccc12

Ratio (Plenodomus lingam [19]): 3.9
Km (Plenodomus lingam [9]): 622 µM
Km (Plenodomus lingam [9]; tested as the 2H-labelled form): 501 µM
kcat (Plenodomus lingam [20]): 5.62 s⁻¹
kcat (Plenodomus lingam [20]; tested as the 2H-labelled form): 1.15 s⁻¹
kcat/Km (Plenodomus lingam [13]): 9040 M⁻¹ s⁻¹
kcat/Km (Plenodomus lingam [13]; tested as the 2H-labelled form): 2300 M⁻¹ s⁻¹
SMILES: COC(=O)NCc1c[nH]c2ccccc12

Source: ChEMBL document CHEMBL1671808, “Brassinin oxidase mediated transformation of the phytoalexin brassinin: structure of the elusive co-product, deuterium isotope effect and stereoselectivity” (2011)
